Screening data from PubChem.
PfGluPho inh = PfG6PD (Plasmodium falciparum) enzyme inhibition | 350,000 tested, 0.78% active | inhibition, % at 20 µM | PfGluPho enzyme, NADPH resazurin-diaphorase fluorescence;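 active means inhibition reaching at least a set limit at 20 µM in the primary screen, cut at about 59% in these data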
Tb hexokinase = blocks Trypanosoma brucei hexokinase 1 activity | recombinant TbHK1, G6PDH-coupled NADH A340 | 220,000 tested, 0.11% active | inhibition, % at 10 µM;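 active means inhibition of 50% or more in the single-dose primary screen; inactive means inhibition below 50%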
G6PDH CS = L. mesenteroides G6PDH inhibition counter-screen; Purified L. mesenteroides G6PDH, diaphorase/resazurin coupled fluorescence, 45 min; inhibition, % at 5 µM; 200,000 tested, 0.12% active; in the data active means inhibition above about 50%
Diaphorase inh = counter-screen for diaphorase-based assays: diaphorase inhibitors and chemical oxidizers; diaphorase resazurin-to-resorufin fluorescence, NADH, 16 min; bacterial (C. kluyveri) enzyme, not human; inhibition, % at 20 µM; 190,000 tested, 0.69% active;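 active means primary screen inhibition at 20 µM above a set limit, cut at about 50% in these data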
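controls = No-NADH positive control and DMSO neutral control | system = Clostridium kluyveri diaphorase enzyme | timing = reaction incubation of 16 min at room temperature | signal = resorufin fluorescence 544/590 nm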
HKDC1 inh = HKDC1 (human) hexokinase inhibition; 340,000 tested, 0.16% active; recombinant HKDC1, G6PDH/diaphorase resazurin coupled fluorescence; inhibition, % at 20 µM;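 active means inhibition above about 35% when tested at 20 µM, limit read from the data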
Target sequence (Q2TB90 whole entry, looked up): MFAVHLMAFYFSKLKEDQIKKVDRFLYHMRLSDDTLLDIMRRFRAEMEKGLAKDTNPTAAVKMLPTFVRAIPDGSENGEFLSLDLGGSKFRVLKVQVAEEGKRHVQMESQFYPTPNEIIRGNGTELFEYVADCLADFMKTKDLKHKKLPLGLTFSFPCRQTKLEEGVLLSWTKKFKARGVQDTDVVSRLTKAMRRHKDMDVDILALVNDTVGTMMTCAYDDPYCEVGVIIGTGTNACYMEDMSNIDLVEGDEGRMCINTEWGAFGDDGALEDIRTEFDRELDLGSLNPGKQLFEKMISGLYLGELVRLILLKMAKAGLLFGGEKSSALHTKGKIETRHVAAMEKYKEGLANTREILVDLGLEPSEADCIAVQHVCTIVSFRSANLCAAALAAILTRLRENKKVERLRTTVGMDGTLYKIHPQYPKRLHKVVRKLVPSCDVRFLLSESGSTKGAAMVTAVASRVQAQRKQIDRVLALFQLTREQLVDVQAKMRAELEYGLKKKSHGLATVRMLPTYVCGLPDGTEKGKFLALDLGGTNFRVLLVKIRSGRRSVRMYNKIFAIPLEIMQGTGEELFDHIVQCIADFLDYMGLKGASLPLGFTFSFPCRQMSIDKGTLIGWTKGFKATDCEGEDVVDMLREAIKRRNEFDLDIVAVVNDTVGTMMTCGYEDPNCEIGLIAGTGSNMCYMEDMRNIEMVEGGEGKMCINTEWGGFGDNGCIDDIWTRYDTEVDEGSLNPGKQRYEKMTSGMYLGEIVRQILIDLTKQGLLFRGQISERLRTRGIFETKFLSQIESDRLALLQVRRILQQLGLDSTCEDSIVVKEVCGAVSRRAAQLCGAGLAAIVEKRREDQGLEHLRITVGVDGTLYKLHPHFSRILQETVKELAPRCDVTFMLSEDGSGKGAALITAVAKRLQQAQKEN
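Test system: HK5 enzyme. Quantity: 5 µg/mL HK5 final. Reagent: glucose and ATP substrates. Schedule: 90 min reaction incubation at room temperature, dark. Technique: resazurin-to-resorufin fluorescence via G6PDH and diaphorase coupling, 525/613 nm. Control set: DMSO wells with and without enzyme mix.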
Diaph act CS = counter-screen for diaphorase-based assays: diaphorase activators and chemical reducers; Diaphorase/resazurin coupled assay, resorufin fluorescence, 16 min; stronger effect = higher value; 1 = vehicle wells, 0 = NADH-free wells; activation factor at 20 µM; 190,000 tested, 0.005% active; AID 1229;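 active means diaphorase activity raised at least twofold by the compound at 20 µM; inactive means activation factor below 2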
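Material: bacterial diaphorase enzyme (C. kluyveri); amount: enzyme 0.07 U/mL final; reagent: NADH substrate 0.114 mM plus resazurin dye 0.1 mM, final; doses: single compound dose of 20 µM, 1% DMSO final; timing: 16 min enzyme reaction, ambient temperature; measured by: fluorescence of resorufin, 544 nm excitation, 590 nm emission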
PfGluPho conf = PfG6PD inhibition, single-dose confirmed. shares compounds with PfGluPho inh. recombinant PfGluPho, NADPH-diaphorase-resazurin fluorescence. inhibition, % at 20 µM. 2,400 tested, 34% active. AID 504753;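 active means inhibition of at least 50% at 20 µM in any single replicate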
Diaph ctr 10uM = diaphorase inhibition or oxidation at 10 uM NADPH; shares compounds with PfGluPho inh; diaphorase-coupled resazurin reduction, fluorescence, NADPH 10 uM; inhibition, % at 20 µM; 820 tested, 39% active;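 active means average inhibition reaching 50% or more with the compound at 20 µM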;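 further: resorufin red fluorescence formed as diaphorase reduces resazurin using NADPH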
Diaphorase 30uM = counter-screen for P. falciparum G6PD inhibitors: diaphorase inhibitors, oxidizers; shares compounds with PfGluPho inh; Diaphorase/resazurin coupled assay, resorufin fluorescence, 30 uM NADPH; inhibition, % at 20 µM; 820 tested, 29% active; AID 504863;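 active means inhibition averaging 50% or more, tested at 20 µM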
Each line names hits and unclear results; the compound was inactive in the other large screens (follow-up assays come after a bar, where shown). The list is not random: actives were taken first. Their share in the collection is about 1.3%.

O=C(Nc1cc(S(=O)(=O)N2CCOCC2)ccc1N1CCCCC1)c1cc(-c2ccccn2)nc2ccccc12	PfGluPho inh 71 | PfGluPho conf inactive
COc1ccccc1NS(=O)(=O)NC(=O)c1c(C)[nH]c2ccccc12	none (no result: Tb hexokinase, G6PDH CS, Diaphorase inh, Diaph act CS)
Cc1cccc(/C=N\NC(=O)c2sccc2-n2cccc2)c1	PfGluPho inh 71 | PfGluPho conf inactive
C/C(Cn1nnc([N+](=O)[O-])n1)=N\NC(=O)c1ccc(Cl)c(Cl)c1	PfGluPho inh 83 | PfGluPho conf 77 | Diaph ctr 10uM inactive | Diaphorase 30uM inactive
O=C(C1=C[C@@H](c2ccc(C(F)(F)F)cc2)C[C@@H](OCc2ccc(CO)cc2)O1)N1CCOCC1	none
C/C(Cn1cnc([N+](=O)[O-])n1)=N\NC(=O)c1ccc(Br)cc1	none
CC1=NNC(=O)C1CCC(=O)N/N=C\c1ccccc1[N+](=O)[O-] (stereo not given)	none
COc1ccc(NC(=O)COC(=O)C2C3CC4OC(=O)C2C4C3)cc1 (stereo not given)	none (no result: Tb hexokinase, G6PDH CS, Diaphorase inh, Diaph act CS)
CC(C)(C)c1csc(NC(=O)Cn2cnc3ccccc3c2=O)n1	PfGluPho inh 68.3 | PfGluPho conf inactive
O=C(Nc1ccc(N2CCCC2)c(Cl)c1)c1ccc(Br)o1	PfGluPho inh 59 | PfGluPho conf inactive
Cc1cc(C)c2c(n1)SCC(=O)N2CC(=O)Nc1cccc(Cl)c1	none (no result: Tb hexokinase, G6PDH CS, Diaphorase inh, Diaph act CS)
[O-][n+]1cccc2c(Br)cc(Br)c(O)c21	none
CCCCOn1c(C)c(C(=O)OCC)c2c3nonc3ccc21	none (no result: G6PDH CS, Diaphorase inh, Diaph act CS)
O=C(Nc1cccc([N+](=O)[O-])c1)c1cc2ccccc2cc1O	PfGluPho inh 72.6 (no result: G6PDH CS, Diaphorase inh, Diaph act CS) | PfGluPho conf inactive
O=C(Nc1ccc(N2CCCCC2)c(Cl)c1)c1ccc2c(c1)OCCO2	PfGluPho inh 99 | PfGluPho conf inactive
CCOC(=O)C(C)On1c(-c2ccccc2)nc2ccc([N+](=O)[O-])cc21 (stereo not given)	PfGluPho inh 62 | PfGluPho conf inactive
CCOc1ccc(-c2nnc(SCc3nnc(-c4ccccc4)o3)n2-c2ccccc2F)cc1	PfGluPho inh 84.6 | PfGluPho conf inactive
CC(C)(C)c1ccc(N=C2SCC(=O)N2Cc2cccs2)cc1	PfGluPho inh 64 (no result: G6PDH CS, Diaphorase inh, Diaph act CS) | PfGluPho conf inactive
CCC(=O)OCCNc1cc(Sc2nccn2C)c2nonc2c1[N+](=O)[O-]	none
Cc1nnc(N/N=C/c2ccc(-c3ccccc3F)o2)n1N	PfGluPho inh 67 | PfGluPho conf 56 | Diaph ctr 10uM inactive | Diaphorase 30uM inactive
Cc1ccc(C23CCC(=O)N2C(C(=O)O)CS3)c(C)c1 (stereo not given)	none (no result: Tb hexokinase, G6PDH CS, Diaphorase inh, Diaph act CS)
CCOC(=O)c1cnc2ccc(C)cc2c1Sc1ccccc1C(=O)OC	PfGluPho inh 104 | PfGluPho conf 48 | Diaph ctr 10uM inactive | Diaphorase 30uM inactive
NC(=O)C1CCN(C(=O)CCSCc2ccccc2)CC1	none (no result: Tb hexokinase, G6PDH CS, Diaphorase inh, Diaph act CS)
COc1ccccc1-c1oc2ccccc2c1-c1ccc2cc[nH]c2c1	PfGluPho inh 63 (no result: Tb hexokinase, G6PDH CS, Diaphorase inh, Diaph act CS) | PfGluPho conf inactive
O=C(Nc1ccc(N2CCOCC2)c(Cl)c1)c1ccc2c(c1)OCCO2	PfGluPho inh 83 (no result: Diaphorase inh, Diaph act CS) | PfGluPho conf inactive
CCOCc1c(C(=O)Nc2ccc(OC)nc2)oc2ccccc12	none (no result: Tb hexokinase, G6PDH CS, Diaphorase inh, Diaph act CS)
CCn1c(SCC(=O)Nc2ccc3c(c2)OCO3)nnc1-c1cnccn1	PfGluPho inh 83 | PfGluPho conf inactive
CC(C(=O)N1CCOCCOCCOCCOCCOCC1)N1C(=O)c2ccccc2C1=O (stereo not given)	none
O=C1CC(N2CCN(S(=O)(=O)c3ccc([N+](=O)[O-])cc3)CC2)C(=O)N1c1ccccc1F (stereo not given)	none (no result: Tb hexokinase, G6PDH CS, Diaphorase inh, Diaph act CS)
Cc1ccc(C)c(N2CCN(c3nnnn3-c3ccccc3)CC2)c1	none
